# Published values pooled from the literature.
# Lines come from different studies, so protocols differ.
# Target: Serine/threonine-protein kinase 33 (STK33, Homo sapiens, UniProt Q9BYT3)
Compound,test,conditions,remaining binding [%]
C[C@H]1CCN(c2nccc(-c3cnn4ncccc34)n2)C1,binding,1 µM,100
CC(=O)N1CCC(c2ccc(C(=O)NC3=NCCN3)cc2C(F)(F)F)CC1,"cell-free assay, competition with immobilised ligand",1 µM,100
c1cnn2ncc(-c3ccnc(N4CCC45COC5)n3)c2c1,binding,1 µM,100
C[C@@H](c1cccc(C#N)c1)n1cc(Cl)cc(C(N)=O)c1=N,"cell-free assay, competition with immobilised ligand",1 µM,100
O=C(NCC1CCOCC1)c1n[nH]cc1NC(=O)c1c(F)cccc1F,"binding, competition with immobilised ligand",1 µM,79
O=C(O)c1cc(-c2ccc(C3CCNCC3)cc2)c2ccc(-c3ccc(C(F)(F)F)cc3)cc2c1,"cell-free assay, competition with immobilised ligand",1 µM,100
O=C(NCCCN1CCOCC1)c1ccc(Nc2nccc(-c3cc4ccccc4s3)n2)cc1,"binding, competition with immobilised ligand",1 µM,80
C[C@@H](c1ccc(-n2cnc3c(N)ncnc32)cc1)N1CCc2nn(C)c(Cc3ccccc3)c2C1=O,"binding, competition with immobilised ligand",0.1 µM,100
CNC(=O)c1ccccc1Nc1cc(Nc2ccc(N3CCOCC3)cc2OC)ncc1C(F)(F)F,"binding, competition with immobilised ligand",1 µM,< 10
CC(=O)C1=C(C)N(c2cccc(C(F)(F)F)c2)C(=O)N[C@@H]1c1ccc(C#N)nc1,"cell-free assay, competition with immobilised ligand",1 µM,91.6
FC(F)(F)Oc1cccc(-c2cnc3ccc(-c4ccncc4)nn23)c1,"binding, competition with immobilised ligand",5 µM,72
F[C@@H]1CCN(c2nccc(-c3cnn4ncccc34)n2)C1,binding,1 µM,100
O=C(c1ccc(Nc2ncc(Cl)c(-c3ccc(Cl)s3)n2)cc1)N1CCC(N2CCCC2)CC1,"binding, competition with immobilised ligand",1 µM,56
CNC(=O)c1ccc(Nc2ncc(C(F)(F)F)c(NCc3nccnc3N(C)S(C)(=O)=O)n2)cc1,"cell-free assay, competition with immobilised ligand",0.1 µM,68
CN(CCCC(F)(F)F)c1nccc(-c2cnn3ncccc23)n1,binding,1 µM,100
CNC(=O)[C@@H]1CC[C@@H](n2c(-c3ccc4cnccc4c3)nc3ccc(C(=O)NCc4cccc(C(N)=O)c4)cc32)C1,"binding, competition with immobilised ligand",1 µM,87
CC1CCCN1c1nccc(-c2cnn3ncccc23)n1 (stereo not shown),binding,1 µM,100
COc1cnc(Nc2cccc(S(N)(=O)=O)c2)nc1N1CCN(c2ccccc2)CC1,"binding, competition with immobilised ligand",1 µM,100
O=C(Nc1ccc(Oc2ccc(F)cc2)cc1)N1CCc2ncccc2[C@H]1c1ccc(F)cc1,"cell-free assay, competition with immobilised ligand",1 µM,50
C=CC(=O)N1CCC(C(=O)NCC(=O)N2CCN(c3nc(-c4cnc(N)nc4C(F)F)nc(N4CCOCC4)n3)CC2)CC1,"binding, competition with immobilised ligand",1 µM,100
N[C@H]1CCN(c2nccc(-c3cnn4ncccc34)n2)C1,binding,1 µM,0
Cc1cnc(Nc2ccc(C(=O)N3CCC(N4CCCC4)CC3)cc2)nc1-c1cc2ccccc2s1,"binding, competition with immobilised ligand",1 µM,60
